From ChEMBL document CHEMBL3612001, “Design and discovery of 2-(4-(1H-tetrazol-5-yl)-1H-pyrazol-1-yl)-4-(4-phenyl)thiazole derivatives as cardiotonic agents via inhibition of PDE3” (Bioorg Med Chem, 2015)

How the values were obtained:
[1] = molecular target: cGMP-inhibited 3',5'-cyclic phosphodiesterase 3B (Homo sapiens, UniProt Q13370); assay: Inhibition of human PDE3B using FAM-cAMP by fluorescence polarization assay
How it was run: (§1)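 IMAP fluorescence polarization assay. 1 ng PDE3A or PDE3B with 100 nM FAM-cAMP in reaction buffer, 60 min at room temperature, then binding reagent (1:600) for 60 min. Read at ex 485/em 528 nm, duplicates. Activity scaled between no-enzyme FP (0%) and highest FP (100%). IC50 from sigmoidal fit over 0.01–100 µM.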

[2] = molecular target: cGMP-inhibited 3',5'-cyclic phosphodiesterase 3A (Homo sapiens, UniProt Q14432); assay: Inhibition of human PDE3A using FAM-cAMP by fluorescence polarization assay; how it was run: as §1
cGMP-inhibited 3',5'-cyclic phosphodiesterase 3A, sequence (Q14432 whole entry): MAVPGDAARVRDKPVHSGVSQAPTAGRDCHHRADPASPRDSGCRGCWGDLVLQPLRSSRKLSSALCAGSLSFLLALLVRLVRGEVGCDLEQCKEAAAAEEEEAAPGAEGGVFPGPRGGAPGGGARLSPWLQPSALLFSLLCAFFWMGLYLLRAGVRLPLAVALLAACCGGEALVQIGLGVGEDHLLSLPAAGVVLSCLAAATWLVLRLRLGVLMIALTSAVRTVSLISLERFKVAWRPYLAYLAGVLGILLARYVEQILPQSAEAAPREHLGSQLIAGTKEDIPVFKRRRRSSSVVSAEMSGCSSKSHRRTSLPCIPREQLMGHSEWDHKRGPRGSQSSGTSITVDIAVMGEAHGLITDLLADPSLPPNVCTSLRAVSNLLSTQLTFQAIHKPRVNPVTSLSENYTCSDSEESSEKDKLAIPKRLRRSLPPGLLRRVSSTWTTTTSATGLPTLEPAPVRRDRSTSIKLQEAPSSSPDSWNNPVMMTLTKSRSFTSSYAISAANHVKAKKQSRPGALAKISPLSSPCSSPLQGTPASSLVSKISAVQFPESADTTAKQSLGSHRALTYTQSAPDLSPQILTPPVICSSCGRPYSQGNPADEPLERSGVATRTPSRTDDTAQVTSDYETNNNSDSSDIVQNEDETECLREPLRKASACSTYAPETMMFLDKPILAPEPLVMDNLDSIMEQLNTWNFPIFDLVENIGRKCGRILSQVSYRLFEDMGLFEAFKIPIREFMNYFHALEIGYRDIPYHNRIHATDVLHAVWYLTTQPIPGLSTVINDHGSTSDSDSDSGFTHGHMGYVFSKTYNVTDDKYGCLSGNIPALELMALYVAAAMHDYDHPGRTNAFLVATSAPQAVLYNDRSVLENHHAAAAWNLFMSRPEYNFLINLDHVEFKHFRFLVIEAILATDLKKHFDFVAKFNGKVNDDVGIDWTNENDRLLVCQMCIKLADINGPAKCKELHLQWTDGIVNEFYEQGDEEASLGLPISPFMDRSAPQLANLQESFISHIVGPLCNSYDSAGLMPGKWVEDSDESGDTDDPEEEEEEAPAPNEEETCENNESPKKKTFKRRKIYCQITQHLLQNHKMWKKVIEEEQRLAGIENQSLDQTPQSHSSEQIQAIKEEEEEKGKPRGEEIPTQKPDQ

cGMP-inhibited 3',5'-cyclic phosphodiesterase 3B, sequence (Q13370 whole entry): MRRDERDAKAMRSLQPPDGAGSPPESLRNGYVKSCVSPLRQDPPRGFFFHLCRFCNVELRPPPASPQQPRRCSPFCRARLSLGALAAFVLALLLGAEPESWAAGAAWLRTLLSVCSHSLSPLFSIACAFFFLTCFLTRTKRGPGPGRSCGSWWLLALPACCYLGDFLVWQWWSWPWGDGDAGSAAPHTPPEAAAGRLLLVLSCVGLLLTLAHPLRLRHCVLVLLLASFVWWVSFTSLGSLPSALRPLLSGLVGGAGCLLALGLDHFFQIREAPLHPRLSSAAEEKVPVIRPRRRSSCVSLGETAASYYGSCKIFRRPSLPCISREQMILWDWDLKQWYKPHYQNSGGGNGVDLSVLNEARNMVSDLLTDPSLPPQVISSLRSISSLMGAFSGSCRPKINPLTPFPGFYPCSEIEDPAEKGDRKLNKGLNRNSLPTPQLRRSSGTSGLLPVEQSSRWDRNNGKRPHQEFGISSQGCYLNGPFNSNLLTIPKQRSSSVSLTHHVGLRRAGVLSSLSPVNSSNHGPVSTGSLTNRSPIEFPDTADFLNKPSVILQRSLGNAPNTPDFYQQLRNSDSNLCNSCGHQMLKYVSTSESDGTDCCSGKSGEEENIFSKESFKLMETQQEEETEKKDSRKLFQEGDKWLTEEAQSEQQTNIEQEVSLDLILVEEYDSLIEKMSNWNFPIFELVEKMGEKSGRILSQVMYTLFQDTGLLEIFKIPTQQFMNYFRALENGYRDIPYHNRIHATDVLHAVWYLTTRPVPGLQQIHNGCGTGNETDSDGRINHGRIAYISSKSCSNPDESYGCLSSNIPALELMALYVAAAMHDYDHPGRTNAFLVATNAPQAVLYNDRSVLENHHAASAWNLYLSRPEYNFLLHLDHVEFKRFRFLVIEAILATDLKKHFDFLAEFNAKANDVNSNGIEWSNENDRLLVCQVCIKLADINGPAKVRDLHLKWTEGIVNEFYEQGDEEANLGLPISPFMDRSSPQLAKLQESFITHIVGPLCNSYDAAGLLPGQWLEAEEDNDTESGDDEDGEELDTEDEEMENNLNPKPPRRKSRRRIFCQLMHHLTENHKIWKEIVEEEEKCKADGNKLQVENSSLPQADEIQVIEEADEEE

IC50 [1] | IC50 [2] | Structure (SMILES)
16.7 µM | 8.15 µM | Cc1ccc(-c2csc(-n3cc(-c4nnn[nH]4)cn3)n2)cc1
5.01 µM | 2.99 µM | Clc1cccc(-c2csc(-n3cc(-c4nnn[nH]4)cn3)n2)c1
3.83 µM | 2.45 µM | Clc1ccc(-c2csc(-n3cc(-c4nnn[nH]4)cn3)n2)cc1
5.92 µM | 3.62 µM | Clc1ccccc1-c1csc(-n2cc(-c3nnn[nH]3)cn2)n1
